Laboratory results taken from ChEMBL document CHEMBL1123888, “Aldosterone antagonists. 2. Synthesis and biological activities of 11,12-dehydropregnane derivatives” (J Med Chem, 1987).
Activity calls are given as the source filed them. No cut-off for these calls is given here.

Legend:
[1] = target: T1, Mineralocorticoid receptor (Rattus norvegicus) (UniProt P22199); assay: Relative binding affinity to the rat mineralocorticoid receptor determined in rat renal cytosol using [3]Ald as ligand
T1 sequence (whole entry): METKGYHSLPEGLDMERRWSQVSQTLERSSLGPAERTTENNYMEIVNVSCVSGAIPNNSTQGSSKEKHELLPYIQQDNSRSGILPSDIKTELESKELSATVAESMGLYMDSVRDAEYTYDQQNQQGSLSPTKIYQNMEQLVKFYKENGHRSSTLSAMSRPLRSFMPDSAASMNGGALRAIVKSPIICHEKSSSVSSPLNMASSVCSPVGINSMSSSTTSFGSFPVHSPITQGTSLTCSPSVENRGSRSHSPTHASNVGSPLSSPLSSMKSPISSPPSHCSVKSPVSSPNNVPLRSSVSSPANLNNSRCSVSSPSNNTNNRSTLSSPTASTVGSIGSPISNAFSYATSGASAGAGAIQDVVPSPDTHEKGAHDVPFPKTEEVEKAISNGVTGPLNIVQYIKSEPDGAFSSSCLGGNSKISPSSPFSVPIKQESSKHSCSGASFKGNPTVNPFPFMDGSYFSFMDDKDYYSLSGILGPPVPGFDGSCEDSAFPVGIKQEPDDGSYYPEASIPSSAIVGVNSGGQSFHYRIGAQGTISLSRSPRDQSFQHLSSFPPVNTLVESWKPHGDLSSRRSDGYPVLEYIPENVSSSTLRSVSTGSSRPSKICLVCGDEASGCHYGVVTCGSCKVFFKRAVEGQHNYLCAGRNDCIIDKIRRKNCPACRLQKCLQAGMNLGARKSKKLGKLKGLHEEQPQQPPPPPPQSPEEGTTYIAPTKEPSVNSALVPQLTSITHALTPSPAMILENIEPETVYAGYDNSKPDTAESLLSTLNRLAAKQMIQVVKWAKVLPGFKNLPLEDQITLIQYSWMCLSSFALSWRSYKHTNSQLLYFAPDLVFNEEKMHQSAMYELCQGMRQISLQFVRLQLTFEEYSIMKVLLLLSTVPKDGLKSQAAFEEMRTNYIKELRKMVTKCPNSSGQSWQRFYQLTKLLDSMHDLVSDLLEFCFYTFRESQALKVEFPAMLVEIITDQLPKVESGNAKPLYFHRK
Outline: (§1)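 Renal cytosol came from male Sprague-Dawley rats (4-8 weeks) adrenalectomized bilaterally 1 or 2 days earlier. It was incubated with various competitor concentrations and about 1 nM [3H]Ald for 42-48 h at 0 °C or 100-120 min at 25 °C. Bound and free steroid were separated by DCC.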

[2] = target: T1, Mineralocorticoid receptor (Rattus norvegicus); assay: Relative binding affinity against mineralocorticoid receptor determined in rat renal cytosol using [3]Ald as ligand; outline: as §1
[3] = target: T1, Mineralocorticoid receptor (Rattus norvegicus); assay: Antagonist activity against Mineralocorticoid receptor after subcutaneous administration in Male Sprague Dawley rats; (+) =positive; format: functional, organism-based; conditions: filed as antagonist
Outline: (§2)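 Male rats were bilaterally adrenalectomized (bioassay modified from Kagawa). Ald (1 µg/kg) was given sc, immediately followed by test compound in sesame oil sc or orally. Urine was collected from 2 to 6 h after steroid. Potency came from the urinary Na/K ratio of sample versus control, with 95% confidence limits.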

[4] = target: T1, Mineralocorticoid receptor (Rattus norvegicus); assay: Antagonist activity against Mineralocorticoid receptor after oral administration in Male Sprague Dawley rats; (+) =positive; format: functional, organism-based; conditions: filed as antagonist; outline: as §2
Rattus norvegicus = species: Rattus norvegicus; assay: Displacement of [3H]promegestone from progestin receptor of rat uterine cytosol at 0 degree Centigrade
Outline: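 Uteri from estradiol-primed rats supplied the cytosol. It was incubated with various competitor concentrations and about 1 nM [3H]promegestone for 16-20 h at 0 °C. Bound and free steroid were separated by DCC. RBA (progesterone = 100%) = 100 × ratio of the 50%-inhibition concentrations of standard and competitor.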

[5] = target: T1, Mineralocorticoid receptor (Rattus norvegicus); assay: Antagonist activity against Mineralocorticoid receptor was determined after subcutaneous administration in Male Sprague Dawley rats; format: functional, organism-based; outline: as §2
[6] = target: T1, Mineralocorticoid receptor (Rattus norvegicus); assay: Antagonist activity against Mineralocorticoid receptor after oral administration in Male Sprague Dawley rats; (-) = negative; format: functional, organism-based; outline: as §2
[7] = target: T2, Progesterone receptor (Rattus norvegicus) (UniProt Q63449); assay: In vivo relative Progestational activity in Male Sprague-Dawley rats was determined.; format: functional, organism-based
T2 sequence (whole entry): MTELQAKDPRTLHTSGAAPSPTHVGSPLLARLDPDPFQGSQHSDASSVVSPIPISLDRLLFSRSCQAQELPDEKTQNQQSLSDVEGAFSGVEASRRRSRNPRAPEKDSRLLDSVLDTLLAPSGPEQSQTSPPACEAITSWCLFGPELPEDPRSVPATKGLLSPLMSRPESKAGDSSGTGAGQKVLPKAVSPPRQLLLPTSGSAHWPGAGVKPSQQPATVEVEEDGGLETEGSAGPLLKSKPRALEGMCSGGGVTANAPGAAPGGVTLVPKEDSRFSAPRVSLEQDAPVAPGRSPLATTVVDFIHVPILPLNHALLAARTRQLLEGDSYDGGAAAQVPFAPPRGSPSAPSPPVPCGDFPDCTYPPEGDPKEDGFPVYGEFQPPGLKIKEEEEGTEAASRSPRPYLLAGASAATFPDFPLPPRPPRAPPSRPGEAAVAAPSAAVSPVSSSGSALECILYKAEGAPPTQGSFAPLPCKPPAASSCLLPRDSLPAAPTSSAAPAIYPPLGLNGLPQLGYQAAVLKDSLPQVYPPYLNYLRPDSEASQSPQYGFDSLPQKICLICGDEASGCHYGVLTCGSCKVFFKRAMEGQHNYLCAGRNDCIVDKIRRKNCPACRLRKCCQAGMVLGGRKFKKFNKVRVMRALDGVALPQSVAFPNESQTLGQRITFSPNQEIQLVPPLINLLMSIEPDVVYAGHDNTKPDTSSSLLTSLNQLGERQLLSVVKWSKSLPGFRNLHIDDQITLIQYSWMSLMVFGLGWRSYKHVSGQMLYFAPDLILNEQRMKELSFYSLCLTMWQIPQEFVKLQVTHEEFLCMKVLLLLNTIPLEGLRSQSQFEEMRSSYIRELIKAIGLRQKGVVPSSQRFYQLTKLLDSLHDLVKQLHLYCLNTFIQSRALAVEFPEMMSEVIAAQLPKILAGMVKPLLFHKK

[8] = target: T2, Progesterone receptor (Rattus norvegicus); assay: Relative binding affinity against progesterone receptor in […]
[9] = target: T1, Mineralocorticoid receptor (Rattus norvegicus); assay: Relative anti-mineralocorticoid potency compared to Spironolactone after oral administration; format: functional, organism-based; outline: as §2
[10] = target: T1, Mineralocorticoid receptor (Rattus norvegicus); assay: Antagonist activity against Mineralocorticoid receptor after po administration in Male Sprague Dawley rats; (-) = negative; format: functional, organism-based; outline: as §2
[11] = target: T2, Progesterone receptor (Rattus norvegicus); assay: Relative binding affinity against progesterone receptor determined in rat […] cytosol using [3H]DHT as ligand
[12] = target: T1, Mineralocorticoid receptor (Rattus norvegicus); assay: Relative binding affinity against Mineralocorticoid receptor in Male Sprague-Dawley rats; outline: as §1
[13] = target: T1, Mineralocorticoid receptor (Rattus norvegicus); assay: In vivo relative Mineralocorticoid activity in Male Sprague-Dawley rats; format: functional, organism-based
[14] = target: T1, Mineralocorticoid receptor (Rattus norvegicus); assay: Agonist activity against Mineralocorticoid receptor was determined after subcutaneous administration in Male Sprague Dawley rats; (+) =positive; format: functional, organism-based; conditions: filed as agonist
[15] = target: T1, Mineralocorticoid receptor (Rattus norvegicus); assay: Displacement of [3]Aldosterone from mineralocorticoid receptor of rat renal cytosol at 0 degree Centigrade; outline: as §1

| Compound | RBA [1] | RBA [2] | Activity [3] | Activity [5] | RBA [11] | also measured |
| --- | --- | --- | --- | --- | --- | --- |
| C[C@]12CCC(=O)C=C1C=C[C@@H]1[C@@H]2CC[C@@]2(C)[C@H]1CC[C@@]21CCC(=O)O1 | 2.9% | 1.7% | Antagonist |  |  | Activity [6]: inactive |
| CC(=O)[C@H]1CC[C@H]2[C@@H]3CCC4=CC(=O)CC[C@@H]4[C@H]3CC[C@]12C |  |  |  |  |  | Relative activity [7]: 10.7; relative binding affinity (RBA) [8]: 650 |
| CC12C=CC(=O)C=C1[C@H]1C[C@H]1C1C2C=CC2(C)C1CC[C@@]21CCC(=O)O1 (stereo not given in full) | 48% | 32% | Antagonist |  | 1.9% | Relative potency [9]: 1.31; Activity [10]: inactive; Activity [6]: inactive |
| CC12CCC(=O)C=C1CCC1C2C=CC2(C)C(C(=O)CO)CCC12 (stereo not given) |  |  |  |  |  | relative binding affinity (RBA) [12]: 150; Relative activity [13]: 1 |
| CC(C)(C)C(=O)S[C@@H]1CC2=CC(=O)C=CC2(C)C2C=CC3(C)C(CC[C@@]34CCC(=O)O4)C21 (stereo not given in full) | 530% | 1000% | Antagonist |  | 18% | Activity [10]: inactive; Activity [4]: Antagonist |
| CC12C=CC(=O)C=C1C[C@@H](SC(=O)c1ccccc1)C1C2C=CC2(C)C1CC[C@@]21CCC(=O)O1 (stereo not given in full) | 37% | 3.7% |  | inactive |  | Activity [14]: Agonist |

Second part, led by results:

| RBA [1] | RBA [2] | Activity [3] | Activity [5] | RBA [11] | Compound | also measured |
| --- | --- | --- | --- | --- | --- | --- |
| 440% | 220% |  |  |  | CC12C=CC(=O)C=C1CCC1C2C=CC2(C)C1C1CC1[C@@]21CCC(=O)O1 (stereo not given in full) |  |
| 15% | 3.2% | Antagonist | inactive |  | CC(=O)S[C@@H]1CC2=CC(=O)CC[C@]2(C)[C@H]2CC[C@@]3(C)[C@@H](CC[C@@]34CCC(=O)O4)[C@H]12 | Activity [4]: Antagonist; RBA (Rattus norvegicus): 2.6% |
| > 1000% | 370% |  | inactive | 89% | CC(=O)S[C@@H]1CC2=CC(=O)CCC2(C)C2C=CC3(C)C(C4CC4[C@@]34CCC(=O)O4)C21 (stereo not given in full) |  |
| 760% |  |  | inactive |  | CC12CCC(=O)C=C1C1CC1C1C2C=CC2(C)C1C1CC1[C@@]21CCC(=O)O1 (stereo not given in full) | RBA [15]: 300%; RBA (Rattus norvegicus): 540% |
| 42% |  | Antagonist |  | 38% | CC(C)(C)C(=O)S[C@@H]1CC2=CC(=O)CCC2(C)C2C=CC3(C)C(CC[C@@]34CCC(=O)O4)C21 (stereo not given in full) | RBA [15]: 46% |
